# From ChEMBL document CHEMBL1121906, “2-(Aminomethyl)phenols, a new class of saluretic agents. 2. Synthesis and pharmacological properties of the 5-aza isostere of 2-(aminomethyl)-4-(1,1-dimethylethyl)-6-iodophenol” (1981)
# Several values for one entry are separate records, joined by “and”; a condition that tells them apart may be missing. Equal entries are not always repeated.
# Assays:
# Rattus norvegicus [1] = test: The saluretic(Cl-) effect of compound was measured in rats after oral administration at 3 mg/kg dose; assay type: functional
# Rattus norvegicus [2] = test: The saluretic(Cl-) effect of compound was measured in rats after oral administration at 81 mg/kg dose.; assay type: functional
# Rattus norvegicus [3] = test: The saluretic(K+) effect of compound was measured in rats after oral administration at 81 mg/kg dose.; assay type: functional
# Rattus norvegicus [4] = test: The saluretic(Cl-) effect of compound was measured in rats after oral administration at 27 mg/kg dose; Cl-mequiv*100/cage=14; assay type: functional
# Rattus norvegicus [5] = test: The saluretic(K+) effect of compound was measured in rats after oral administration at 3 mg/kg dose; assay type: functional
# Rattus norvegicus [6] = test: Saluretic(Na+) effect of compound was measured in rats after oral administration at 3 mg/kg dose; Na+ mequiv*100/cage; assay type: functional
# Canis familiaris [7] = test: The saluretic(Na+) effect of compound was measured in dogs after iv administration at 5 mg/kg dose; Na+ mequiv/min=279
# Rattus norvegicus [8] = test: Mean arterial pressure was measured in hypertensive rat at dose of 20 mg/kg, po; assay type: functional, Artery
# Outline: (§1)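 Spontaneously hypertensive rats received the compound orally. The read-out was the maximum fall in mean arterial pressure (mmHg ± SE) and the duration of effect in hours. The number of rats varied by treatment, and the protocol follows an earlier report.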
# Canis familiaris [9] = test: The saluretic(Cl-) effect of compound was measured in dogs after iv administration at 5 mg/kg dose; Cl-mequiv/min=303
# Rattus norvegicus [10] = test: The saluretic(Na+) effect of compound was measured in rats after oral administration at 27 mg/kg dose; Na+ mequiv*100/cage; assay type: functional
# Rattus norvegicus [11] = test: The saluretic(K+) effect of compound was measured in rats after oral administration at 27 mg/kg dose; K+mequiv*100/cage=14; assay type: functional
# Rattus norvegicus [12] = test: The saluretic (Na+)effect of compound was measured in rats after oral administration at 81 mg/kg dose; assay type: functional
# Rattus norvegicus [13] = test: The saluretic (Na+) effect of compound was measured in rats after oral administration at 27 mg/kg dose; Na+ mequiv*100/cage; assay type: functional
# Canis familiaris [14] = test: The saluretic(K+) effect of compound was measured in dogs after iv administration at 5 mg/kg dose; K+mequiv/min=20
# Rattus norvegicus [15] = organism: Rattus norvegicus; test: Duration of effect was measured in hypertensive rat.; assay type: functional; outline: as §1
# Rattus norvegicus [16] = test: The saluretic(K+) effect of compound was measured in rats after oral administration at 81 mg/kg dose; K+mequiv*100/cage=14; assay type: functional
# Rattus norvegicus [17] = organism: Rattus norvegicus; test: Duration of effect was measured in hypertensive rat; assay type: functional; outline: as §1
# Canis familiaris [18] = test: The saluretic(Na+) effect of compound was measured in dogs after iv administration at 3 mg/kg dose; Na+ mequiv/min=279; assay type: functional, Canis lupus familiaris
# Rattus norvegicus [19] = test: The saluretic(Cl-) effect of compound was measured in rats after oral administration at 81 mg/kg dose; Cl-mequiv*100/cage=14; assay type: functional
# Rattus norvegicus [20] = test: The saluretic(K+) effect of compound was measured in rats after oral administration at 3 mg/kg dose; K+mequiv*100/cage=14; assay type: functional
# Canis familiaris [21] = test: The saluretic(Cl-) effect of compound was measured in dogs after iv administration at 3 mg/kg dose; Cl-mequiv/min=303; assay type: functional, Canis lupus familiaris
# Rattus norvegicus [22] = test: The saluretic(Cl-) effect of compound was measured in rats after oral administration at 3 mg/kg dose; Cl-mequiv*100/cage=14; assay type: functional
# Canis familiaris [23] = test: The saluretic(K+) effect of compound was measured in dogs after iv administration at 3 mg/kg dose; K+mequiv/min=20; assay type: functional, Canis lupus familiaris
# Rattus norvegicus [24] = test: Mean arterial pressure was measured in hypertensive rat at dose of 20 mg/kg, ip; conditions: route intraperitoneal
# Rattus norvegicus [25] = test: The saluretic (Na+) effect of compound was measured in rats after oral administration at 81 mg/kg dose; Na+ mequiv*100/cage; assay type: functional
# Rattus norvegicus [26] = test: The saluretic(K+) effect of compound was measured in rats after oral administration at 9 mg/kg dose; K+mequiv*100/cage=14; assay type: functional
# Rattus norvegicus [27] = test: The saluretic(Cl-) effect of compound was measured in rats after oral administration at 9 mg/kg dose; Cl-mequiv*100/cage=14; assay type: functional
# Rattus norvegicus [28] = test: The saluretic(K+) effect of compound was measured in rats after oral administration at 3 mg/kg dose; K+ mequiv x 100/cage=14; assay type: functional
# Rattus norvegicus [29] = test: Saluretic(Na+) effect of compound was measured in rats after oral administration at 3 mg/kg dose; Na+ mequiv x 100/cage; assay type: functional
# Rattus norvegicus [30] = test: The saluretic (Na+) effect of compound was measured in rats after oral administration at 9 mg/kg dose; Na+ mequiv*100/cage; assay type: functional
# Rattus norvegicus [31] = test: The saluretic(Cl-) effect of compound was measured in rats after oral administration at 3 mg/kg dose; Cl- mequiv x 100/cage =14; assay type: functional
# Canis familiaris [32] = test: The saluretic(K+) effect of compound was measured in dogs after iv administration at 2 mg/kg dose; K+mequiv/min=20; assay type: functional, Canis lupus familiaris
# Canis familiaris [33] = test: The saluretic(Cl-) effect of compound was measured in dogs after iv administration; Cl-mequiv/min=303
# Canis familiaris [34] = test: The saluretic(Na+) effect of compound was measured in dogs after iv administration at 2 mg/kg dose; Na+ mequiv/min=279; assay type: functional, Canis lupus familiaris
compound,measurement,setting,value
CC(C)(C)c1cc(CN)c(O)c(I)n1,Diuretic effects,Rattus norvegicus [1],279
same,Diuretic effects,Rattus norvegicus [2],528
same,Diuretic effects,Rattus norvegicus [3],108
same,Diuretic effects,Rattus norvegicus [4]; 27 mg/kg,351 and 444
same,Diuretic effects,Rattus norvegicus [5],51
same,Diuretic effects,Rattus norvegicus [6],178
same,Diuretic effects,Canis familiaris [7],611
same,Max fall,Rattus norvegicus [8]; dose 20 mg/kg,13 mmHg
same,Diuretic effects,Canis familiaris [9],729
same,Diuretic effects,Rattus norvegicus [10],276
same,Diuretic effects,Rattus norvegicus [11]; 27 mg/kg,63 and 83
same,Diuretic effects,Rattus norvegicus [12],330
same,Diuretic effects,Rattus norvegicus [13],276
same,Diuretic effects,Canis familiaris [14],48
same,Duration,Rattus norvegicus [15],>24 h
NS(=O)(=O)c1cc2c(cc1Cl)NCNS2(=O)=O [HYDROCHLOROTHIAZIDE],Diuretic effects,Rattus norvegicus [16],37
same,Duration,Rattus norvegicus [17],<8 h and 12 h
same,Diuretic effects,Rattus norvegicus [4],156
same,Diuretic effects,Canis familiaris [18],166
same,Max fall,Rattus norvegicus [8]; dose 20 mg/kg,25 mmHg
same,Diuretic effects,Rattus norvegicus [19],143
same,Diuretic effects,Rattus norvegicus [20],34
same,Diuretic effects,Rattus norvegicus [11],34
same,Diuretic effects,Canis familiaris [21],156
same,Diuretic effects,Rattus norvegicus [22],154
same,Diuretic effects,Canis familiaris [23],33
CC(C)(C)c1cc(CN)c(O)cn1,Diuretic effects,Rattus norvegicus [16],23
same,Max fall,Rattus norvegicus [24],12 mmHg
same,Diuretic effects,Rattus norvegicus [4],37
same,Diuretic effects,Canis familiaris [18],279
same,Diuretic effects,Rattus norvegicus [25],63
same,Diuretic effects,Rattus norvegicus [26],7
same,Diuretic effects,Rattus norvegicus [27],11
same,Diuretic effects,Rattus norvegicus [28],14
same,Diuretic effects,Rattus norvegicus [19],98
same,Diuretic effects,Rattus norvegicus [29],14
same,Diuretic effects,Rattus norvegicus [30],8
same,Diuretic effects,Rattus norvegicus [11],15
same,Diuretic effects,Canis familiaris [21],303
same,Diuretic effects,Rattus norvegicus [31],14
same,Diuretic effects,Rattus norvegicus [13],22
same,Diuretic effects,Canis familiaris [23],20
NS(=O)(=O)c1cc(C(=O)O)c(NCc2ccco2)cc1Cl [FUROSEMIDE],Diuretic effects,Rattus norvegicus [16],77
same,Diuretic effects,Canis familiaris [32],141
same,Diuretic effects,Rattus norvegicus [4]; 27 mg/kg,213 and 370
same,Diuretic effects,Canis familiaris [33],1081
same,Diuretic effects,Rattus norvegicus [25],244
same,Diuretic effects,Rattus norvegicus [26],14
same,Diuretic effects,Rattus norvegicus [27],22
same,Max fall,"Rattus norvegicus [8]; dose 30 mg/kg, in the assay text read “30 mg/kg” for “20 mg/kg”",12 mmHg
same,Diuretic effects,Rattus norvegicus [30],7
same,Diuretic effects,Rattus norvegicus [11],55
same,Diuretic effects,Canis familiaris [34],960
same,Diuretic effects,Rattus norvegicus [13],125
CC(C)(C)c1cc(I)c(O)c(CN)c1,Diuretic effects,Rattus norvegicus [16],99
same,Diuretic effects,Rattus norvegicus [4],435
same,Diuretic effects,Canis familiaris [18],716
same,Diuretic effects,Rattus norvegicus [6],146
same,Diuretic effects,Rattus norvegicus [25],351
same,Diuretic effects,Rattus norvegicus [26],77
same,Diuretic effects,Rattus norvegicus [27],364
same,Max fall,"Rattus norvegicus [8]; dose 0.312 mg/kg, in the assay text read “0.312 mg/kg” for “20 mg/kg”",26 mmHg
same,Diuretic effects,Rattus norvegicus [19],489
same,Diuretic effects,Rattus norvegicus [20],51
same,Diuretic effects,Rattus norvegicus [30],270
same,Diuretic effects,Rattus norvegicus [11],88
same,Diuretic effects,Canis familiaris [21],822
same,Diuretic effects,Rattus norvegicus [22],211
same,Diuretic effects,Rattus norvegicus [13],319
same,Diuretic effects,Canis familiaris [23],66
